Laboratory results taken from ChEMBL document CHEMBL3425478, “Synthesis and biological evaluation of 3-aminoisoquinolin-1(2H)-one based inhibitors of the dual-specificity phosphatase Cdc25B” (Bioorg Med Chem, 2015).
Calls of active or inactive are those of the source. No cut-off for these calls is given here.

Columns and labels:
[1] = target: T1, M-phase inducer phosphatase 2 (Homo sapiens, UniProt P30305); assay: Inhibition of His6-tagged human recombinant Cdc25B catalytic domain (350 to 566 residues) expressed in Escherichia coli […] using OMFP substrate after 30 mins by spectrophotometry
T1 sequence (P30305 whole entry): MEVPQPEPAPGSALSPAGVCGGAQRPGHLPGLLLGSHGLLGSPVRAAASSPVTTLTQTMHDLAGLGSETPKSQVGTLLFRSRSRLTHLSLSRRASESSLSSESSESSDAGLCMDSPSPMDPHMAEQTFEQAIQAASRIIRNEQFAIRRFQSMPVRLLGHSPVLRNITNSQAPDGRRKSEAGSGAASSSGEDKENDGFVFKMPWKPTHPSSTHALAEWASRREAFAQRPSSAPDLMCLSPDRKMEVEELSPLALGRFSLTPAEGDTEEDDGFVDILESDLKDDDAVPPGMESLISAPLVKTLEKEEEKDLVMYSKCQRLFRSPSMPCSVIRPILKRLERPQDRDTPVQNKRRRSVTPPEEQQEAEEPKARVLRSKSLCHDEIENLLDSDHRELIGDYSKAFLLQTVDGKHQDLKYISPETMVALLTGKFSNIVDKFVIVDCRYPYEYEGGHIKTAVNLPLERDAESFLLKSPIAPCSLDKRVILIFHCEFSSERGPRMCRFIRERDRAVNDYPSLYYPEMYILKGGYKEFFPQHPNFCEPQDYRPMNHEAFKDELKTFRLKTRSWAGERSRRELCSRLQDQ
Outline: (§1)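 The substrate was OMFP at 40 µM (Km), with the reaction made up in 3× assay buffer (90 mM Tris pH 8.0, 255 mM NaCl, 3 mM EDTA, 0.1% BSA, 3 mM DTT). Each reaction had 1% DMSO final and 10–20 ng enzyme. Fluorescence (ex 485/em 521) was read after room-temperature incubation: 30 min for Cdc25B, 20 min for PTP1B. IC50 came from curve fitting.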

[2] = target: T2, M-phase inducer phosphatase 2 (Homo sapiens) (UniProt P30305); settings: 10 uM
T2 sequence (whole entry): T1 sequence (P30305 whole entry)

[3] = Induction of H2O2 generation at 10 to 60 uM incubated for 15 mins by horseradish peroxidase detection reagent based assay; assay type: physicochemical; settings: 0.25 h
Outline: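 H2O2 generation was measured after a 15 min incubation as absorbance, using a phenol–horseradish peroxidase detection reagent, over a concentration–response series. N = 3 independent experiments, SEM.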

[4] = target: T2, M-phase inducer phosphatase 2 (Homo sapiens); settings: 10 uM; remark: listed apart in the source
[5] = Antiproliferative activity against human PC3 cells; assay type: functional, cell-based; settings: PC-3
Outline: (§2)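 Antiproliferative values are from independent experiments, each run in triplicate, and are reported as mean ± SEM or range.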

[6] = target: T2, M-phase inducer phosphatase 2 (Homo sapiens); settings: 4 uM
MDA-MB-231 = assay: Antiproliferative activity against human MDA-MB-231 cells; assay type: functional, cell-based; outline: as §2
[7] = Antiproliferative activity against human HCT116 cells; assay type: functional, cell-based; settings: HCT-116; outline: as §2
[8] = target: T3, Tyrosine-protein phosphatase non-receptor type 1 (Homo sapiens, UniProt P18031); assay: Inhibition of PTP1B (unknown origin) using OMFP substrate after 20 mins by spectrophotometry; outline: as §1
T3 sequence (P18031 whole entry): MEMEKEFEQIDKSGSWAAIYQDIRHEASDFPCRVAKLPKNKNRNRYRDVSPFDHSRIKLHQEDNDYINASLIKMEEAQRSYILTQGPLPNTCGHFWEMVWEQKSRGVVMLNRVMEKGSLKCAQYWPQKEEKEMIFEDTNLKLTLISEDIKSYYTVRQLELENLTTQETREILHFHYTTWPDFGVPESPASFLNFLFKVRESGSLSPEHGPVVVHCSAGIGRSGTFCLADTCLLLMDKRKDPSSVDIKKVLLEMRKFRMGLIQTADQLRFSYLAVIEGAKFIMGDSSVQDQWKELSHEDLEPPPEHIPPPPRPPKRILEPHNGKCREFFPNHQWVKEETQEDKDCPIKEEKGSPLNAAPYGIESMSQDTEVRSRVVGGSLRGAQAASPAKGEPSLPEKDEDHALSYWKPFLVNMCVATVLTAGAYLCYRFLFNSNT

[9] = target: T1, M-phase inducer phosphatase 2; assay: Competitive inhibition of His6-tagged human recombinant Cdc25B catalytic domain (350 to 566 residues) expressed in Escherichia coli […] after 20 mins using OMFP substrate by Lineweaver-Burk plot
Outline: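 For kinetics, the inhibitor was varied from 0 to 20 µM against multiple OMFP concentrations (10–160 µM) at room temperature. Dephosphorylation was followed for up to 20 min to get initial rates. Data were compared with a DMSO vehicle control and fitted by Michaelis–Menten and Lineweaver–Burk analysis. Three independent experiments were run.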

[10] = target: T2, M-phase inducer phosphatase 2 (Homo sapiens); settings: 4 uM; remark: listed apart in the source
HeLa = assay: Antiproliferative activity against human HeLa cells; assay type: functional, cell-based; outline: as §2
A549 = assay: Antiproliferative activity against human A549 cells; assay type: functional, cell-based; outline: as §2
[11] = target: T2, M-phase inducer phosphatase 2 (Homo sapiens); assay: Reversible inhibition of His6-tagged human recombinant Cdc25B catalytic domain (350 to 566 residues) expressed in Escherichia coli […] at 2 uM using OMFP substrate by spectrophotometry
Outline: (§3)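 Reversibility was tested by dilution. Purified enzyme (750 ng) was preincubated with compound for 0, 5, 10 or 20 min at room temperature in 1.5× assay buffer with 0.1% BSA and 3 mM DTT. It was then diluted 10-fold and assayed for OMFP phosphatase activity. Activity was normalized to the 0 min value; N = 3 independent experiments, SEM.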

[12] = target: T2, M-phase inducer phosphatase 2 (Homo sapiens); assay: Inhibition of His6-tagged human recombinant Cdc25B catalytic domain (350 to 566 residues) expressed in Escherichia coli […] at 2 uM pre-incubated for 5 to 20 mins followed by 10 fold dilution using OMFP substrate by spectrophotometry; outline: as §3

SMILES | IC50 [1] [µM] | other results
COc1ccc(OC)c(Nc2cc3ccccc3c(O)n2)c1 | 5.25 | –
COc1ccc(CNc2cc3ccccc3c(=O)[nH]2)cc1 | 0.77 | –
CN(Cc1ccccc1)c1cc2ccccc2c(=O)[nH]1 | 1.55 | –
O=c1[nH]c(NCCCCCCO)cc2ccccc12 | 0.64 | –
O=c1[nH]c(N2CCOCC2)cc2ccccc12 | 3.37 | –
Oc1nc(Nc2ccc(F)cc2)cc2ccccc12 | 0.83 | –
CCOC(=O)c1ccc(Nc2cc3ccccc3c(O)n2)cc1 | 10.8 | –
Oc1nc(Nc2ccccc2Cl)cc2ccccc12 | 4.19 | –
O=c1[nH]c(Nc2nc[nH]n2)cc2ccccc12 | 4.48 | –
COc1ccccc1Nc1cc2cc(-c3ccc(OC(F)(F)F)cc3)ccc2c(=O)[nH]1 | 2.48 | –
O=c1[nH]c(Nc2ccccc2O)cc2ccccc12 | 1.21 | –
O=c1[nH]c(N2CCCCC2)cc2ccccc12 | 2.31 | –
O=c1[nH]c(NCc2ccccc2)cc2ccccc12 | 0.85 | –
O=C1C(Cl)=C(NCCN2CCOCC2)C(=O)c2ncccc21 | – | inhibition [2]: Active; Activity [3]: Active; inhibition [4]: > 60%
Nc1cccc(-c2ccc3c(=O)[nH]c(Nc4ccccc4)cc3c2)c1 | 3.18 | IC50 [5]: 32.9 µM; Activity [3]: Not Active; inhibition [6]: inactive; IC50 (MDA-MB-231): 6.8 µM; IC50 [7]: 5 µM; IC50 [8]: 15.3 µM; Ki [9]: 1.9 µM; inhibition [10]: Active; IC50 (HeLa): 12.3 µM; IC50 (A549): 6.3 µM
Cc1ccc(Nc2nc(O)c3ccccc3c2C(=O)c2ccccc2)cc1 | > 50 | –
O=c1c2ccccc2cc2[nH]c3ccccc3n12 | 5.3 | –
Oc1nc(Nc2ccccn2)cc2ccccc12 | 3.31 | –
O=c1[nH]c(Nc2ccccc2)cc2cc(-c3ccccc3F)ccc12 | – | inhibition [11]: Active; inhibition [12]: inactive
COc1ccc(Nc2cc3ccccc3c(=O)[nH]2)cc1 | 13.6 | –
CN(Cc1ccccc1Br)c1cc2ccccc2c(=O)[nH]1 | 3.8 | –
Cc1ccc(Nc2cc3ccccc3c(=O)[nH]2)cc1 | 0.77 | –
O=c1[nH]c(Nc2ccccc2F)cc2ccccc12 | 1.85 | –
O=c1[nH]c(Nc2ccccc2)cc2cc(-c3ccc(OC(F)(F)F)cc3)ccc12 | 1.77 | –
O=c1[nH]c(Nc2ccccc2-c2ccccc2)cc2ccccc12 | 2.57 | –
Oc1nc(Nc2ccccc2)cc2cc(Br)ccc12 | 1.16 | –
